Screens from PubChem BioAssay.
Only some compounds are listed: those with a hit (about 3.7% of all), similar ones and a draw of the others.
Dynein transport: blocks dynein driven cargo transport along microtubules; AID 1381; 3617.4 mouse cells, GR-EGFP nuclear translocation imaging; test concentration mostly 20 µM; stimulated with dexamethasone, 1 µM; active compounds read low; 220,000 compounds, 0.47% hits; z-score, hits read low;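 active means plate z-score of nuclear minus cytoplasmic receptor signal below a set negative limit, without overly bright fluorescence or cell loss, cut at about -3.5 in these data, passing the limit was not always enough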;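 further: z-score of nuclear minus cytoplasmic ring GR-EGFP intensity difference per well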
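Buffer or medium: tetracycline-free induction medium containing charcoal-stripped FBS / Reagent: dexamethasone agonist, 1.0 µM final, for 30 min / Technique: automated 10x imaging of fixed Hoechst-stained cells / Times: induction 48 h, compound 1 h, agonist 30 min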
UPR CHOP act: apoptotic UPR (CHOP) activation; CHO-CHOP luciferase reporter, luminescence; percent of tunicamycin response over DMSO baseline; activation, % at 10 µM; 330,000 compounds, 0.34% hits; AID 449763;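 active means at 10 µM dose, activation of 40% or more, normalized to positive control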
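Assay system: CHO cells with stable CHOP pathway luciferase reporter; Buffer or medium: F12 plus 10% serum; Times: 16-18 h cell attachment, then 6 h compound exposure, 37 °C; Signal: luciferase luminescence; Read-out basis: percent activation relative to tunicamycin control; Control set: tunicamycin high control, DMSO low control.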
B2AR ag: activates human beta-2 adrenergic receptor causing internalization; 340,000 compounds, 0.43% hits; Am2.2-beta2AR cells, FAP receptor internalization, flow cytometry; response, % (concentration not given with the values); AID 504454;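 active means response above a set limit, near 3 SD of response in nonfluorescent compounds, cut at about 42% in these data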
Target sequence (P07550 whole entry, looked up): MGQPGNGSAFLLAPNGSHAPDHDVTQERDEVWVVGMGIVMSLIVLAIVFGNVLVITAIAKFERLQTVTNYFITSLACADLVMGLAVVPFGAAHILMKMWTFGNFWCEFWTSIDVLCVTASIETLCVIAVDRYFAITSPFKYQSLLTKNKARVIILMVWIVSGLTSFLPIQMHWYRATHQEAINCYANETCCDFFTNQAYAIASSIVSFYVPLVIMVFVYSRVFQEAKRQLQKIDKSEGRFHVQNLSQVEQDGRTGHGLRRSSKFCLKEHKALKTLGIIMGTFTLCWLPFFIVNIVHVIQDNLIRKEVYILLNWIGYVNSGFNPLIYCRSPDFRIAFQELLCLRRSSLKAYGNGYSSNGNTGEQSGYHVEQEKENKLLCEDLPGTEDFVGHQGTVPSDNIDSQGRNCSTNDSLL
MDM2 E3 inh: blocks human Mdm2 ubiquitin ligase activity. Q00987. cell-based MDM2 ubiquitination luciferase reporter, 2 h; 0 = plate control, 100 = twice control, blank-subtracted. signal enhancement, % at 5 µM. 210,000 compounds, 0.11% hits. AID 1230;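 active means signal enhancement of 30% or more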;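 further: luminescence tracks abundance of the self-degrading MDM2-luciferase fusion protein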
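Test system: mammalian cells stably expressing self-ubiquitinating, self-degrading MDM2 E3–luciferase fusion; Amount: 2000 cells in each well; Medium: DMEM; Schedule: 4 h settle plus 2 h compound, 37 °C; Technique: SteadyLite luciferase luminescence after 15 min room-temperature reagent incubation; Benchmarks: plate control and blank wells.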
Mdm2-MdmX inh: human Mdm2/MdmX binding inhibition; O15151+Q00987; 330,000 compounds, 3% hits; AID 485346; inhibition, % at 8 µM; SaOS-2 split-luciferase Mdm2/MdmX complementation, luminescence;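 active means inhibition of at least 50% at 8 µM in the primary screen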
UPR XBP1 act: adaptive UPR (XBP1) activation | 330,000 compounds, 0.33% hits | activation, % at 20 µM | CHO-XBP1 luciferase reporter, IRE1-XBP1 UPR activation, luminescence; percent of tunicamycin response, DMSO as zero;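 active means versus positive control, 20 µM dose yields 30% or more activation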
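Signal: luciferase luminescence; Assay system: CHO-XBP1 luciferase reporter cells; Amount: one thousand reporter cells per well; Dosing: 20 µM single concentration, DMSO 1%; Benchmarks: high control tunicamycin 10 µg/mL final, low control DMSO vehicle only; Schedule: 6 h compound exposure at 37 °C, 5% CO2; Evaluation: percent activation relative to tunicamycin reference.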
Mdm2 MdmX conf: confirmation of human Mdm2/MdmX interaction inhibitors | Mdm2-MdmX binding, luminescent assay | shares compounds with Mdm2-MdmX inh | 10,000 compounds, 55% hits | inhibition, % at 8 µM; in the data active means inhibition above about 40%
FLuc counter: full-length luciferase inhibition in Mdm2/MdmX counter-screen; shares compounds with Mdm2-MdmX inh; SaOS-2 full-length luciferase counterscreen, luminescence; inhibition, % at 8 µM; 6,200 compounds, 77% hits; AID 504607;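 active means mean inhibition at 8 µM reaching about 37%, which flags the compound as non-specific, limit read from the data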;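 further: p53-null SaOS-2 cells with luciferase driven by a doxycycline-inducible promoter; compound on cells about two nights before reading with doxycycline added after day one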
Large screens that a line does not name were inactive (follow-up assays come after a bar, where shown).

Clc1ccc2c(N/N=C/c3ccccc3Br)ccnc2c1	B2AR ag 42.0, Mdm2-MdmX inh 100.5 | Mdm2 MdmX conf 81.8 | FLuc counter 52.2
Cc1ccc2nc(/C(C#N)=C/c3cn[nH]c3-c3ccc(F)cc3)[nH]c2c1	Mdm2-MdmX inh 66 | Mdm2 MdmX conf 57 | FLuc counter 48
CCOc1ccc(NS(=O)(=O)c2ccc(C(=O)N(C)CC(=O)Nc3cccc(OC)c3)cc2)cc1	none (no result: Dynein transport, UPR CHOP act, MDM2 E3 inh, Mdm2-MdmX inh, UPR XBP1 act)
C/C(=N\NC(=O)c1nnn(-c2nonc2N)c1CN1CCc2ccccc21)c1ccccc1O	Mdm2-MdmX inh 69 (no result: Dynein transport, MDM2 E3 inh) | Mdm2 MdmX conf 67 | FLuc counter inactive
Cc1csc(=O)n1CC(=O)OCC(=O)NC(C)c1ccc(F)cc1 (centres undefined)	none (no result: Dynein transport, MDM2 E3 inh)
CCCC1(c2ccccc2)NC(=O)N(CC(=O)Nc2sc(-c3ccccc3)cc2C(=O)OCC)C1=O (centres undefined)	Mdm2-MdmX inh 77 | Mdm2 MdmX conf 55 | FLuc counter 53
COc1ccccc1C(=O)NNC(=O)c1ccccc1[N+](=O)[O-]	none
Cc1cc(C)cc(OCC(O)CN2CCC(CN3C(=O)c4cccc5cccc(c45)C3=O)CC2)c1 (centres undefined)	Mdm2-MdmX inh 69 (no result: Dynein transport, MDM2 E3 inh) | Mdm2 MdmX conf inactive | FLuc counter 74
N#CC1=C(N)N2C(=C(C#N)C13CCN(Cc1ccccc1)CC3)Nc1ccccc12	none
C#CCOCCOCCOCCNc1nc(N2CCN(C(=O)[C@H](CCCCN)n3cc(CN)nn3)CC2)nc(N2CCN(C(=O)[C@H](CC(N)=O)n3cc(C(N)[C@H](C)CC)nn3)CC2)n1 (some centres undefined)	none (no result: Dynein transport, MDM2 E3 inh)
CCOC(=O)[C@H]1[C@H]2COc3cc(OC)ccc3[C@@H]2N2C(=O)c3cc(OC)c(OC)cc3NC(=O)[C@@]12C	none (no result: Dynein transport, MDM2 E3 inh)
Cc1cc(C)cc(NC(=O)CCc2nc3sc4c(c3c(=O)[nH]2)CCCC4)c1	Mdm2-MdmX inh 82 (no result: Dynein transport, MDM2 E3 inh) | Mdm2 MdmX conf 94 | FLuc counter 96
N#CC1=C(N)N2C(=C(C#N)C1c1ccccc1)Sc1ccccc12 (centres undefined)	none (no result: B2AR ag)
COc1ccc2sc(N(CCCN(C)C)C(=O)c3ccc(S(=O)(=O)N4CCc5ccccc5C4)cc3)nc2c1	Mdm2-MdmX inh 100 (no result: Dynein transport, MDM2 E3 inh) | Mdm2 MdmX conf 99 | FLuc counter 55
Cc1ccc(S(=O)(=O)ON=C2CCN(S(=O)(=O)c3ccccc3)CC2)cc1	none
COc1ccc2cc1Oc1ccc(cc1)C[C@H]1c3cc(c(OC)cc3CCN1C)Oc1c(OC)c(OC)cc3c1[C@@H](C2)N(C)CC3	Mdm2-MdmX inh 100 (no result: Dynein transport, MDM2 E3 inh) | Mdm2 MdmX conf 90 | FLuc counter 60
COc1ccc(Nc2nc(-c3sc(C)nc3C)cs2)cc1	Mdm2-MdmX inh 50 (no result: Dynein transport, MDM2 E3 inh) | Mdm2 MdmX conf 45 | FLuc counter 61
COc1cccc(-c2cc(C(=O)NCC3CCCO3)c3cc(Br)cc(C)c3n2)c1 (centres undefined)	none (no result: Dynein transport, MDM2 E3 inh)
O=C(c1ccccc1)c1cnc(Nc2ccc(Cl)c(Cl)c2)s1	Mdm2-MdmX inh 71 | Mdm2 MdmX conf inactive
CCOC(=O)N1CCC(NC(=O)c2ccc3c(c2)N=C(C)c2c(C)ccc(C)c2S3)CC1	Mdm2-MdmX inh 68 (no result: Dynein transport, MDM2 E3 inh) | Mdm2 MdmX conf 64 | FLuc counter 89
COc1ccc(C(=O)Nc2nc3cc(OC)c(OC)cc3c(=O)[nH]2)cc1	Mdm2-MdmX inh 71 | Mdm2 MdmX conf inactive
CCCCN1CC(O)=C(c2nc(-c3ccc(Br)cc3)cs2)C1=N	Mdm2-MdmX inh 80.1 | Mdm2 MdmX conf 52.5 | FLuc counter 63.4
CCN1CCN(c2cc(C)c3cc(NC(=S)N4CCN(c5ccccc5F)CC4)ccc3n2)CC1	Mdm2-MdmX inh 80 | Mdm2 MdmX conf 45 | FLuc counter 60
CCCNc1nc2ccccc2n2c(C)nnc12	Mdm2-MdmX inh 58 (no result: Dynein transport, MDM2 E3 inh) | Mdm2 MdmX conf inactive
Cc1ccccc1-n1nnnc1SCC(=O)c1c(N)n(C2CC2)c(=O)[nH]c1=O	none (no result: Dynein transport, MDM2 E3 inh)
Cc1ccc(C(=O)N2CCN3C(=O)c4ccccc4C23c2ccc(Cl)cc2)cc1 (centres undefined)	none
Cc1cc(C)n(-c2nc3ccccc3nc2Nc2ccc3c(c2)OCO3)n1	none
